From ChEMBL document CHEMBL4513216, “Probing the Open Global Health Chemical Diversity Library for Multistage-Active Starting Points for Next-Generation Antimalarials” (ACS Infect Dis, 2020)

Assay: Toxicity liver stage against HepG2, at 10uM
Type: cell-based
Design: test concentration 10 uM, cell line HepG2-A16-CD81EGFP
Details: human, HepG2-A16-CD81EGFP cells; read-out: INHIBITION
Method in brief: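 Uninfected HepG2-A16-CD81EGFP cells, 3 × 10^3 per well, 1536-well, plated on prespotted compound at 10 μM final, parasite-free screening media added to match infected plates; puromycin 10 μM positive, DMSO 0.5% negative; run in parallel with 48 h PbLuc assay at 37 °C, 5% CO2; viability by CellTiter-Glo luminescence, normalized to controls.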

Structure (SMILES) | cytotoxicity at 10 µM [%]
Cc1ccc(CNC2(Cc3cc(-c4ccc(F)cc4)on3)COC2)o1 | 8.13
Cc1cccc2c1nc1n2[C@@H](CNC(=O)NC(C)C)COC1 | 0.0962
Cc1ccc(NC(=O)Cn2ccc3c(=O)n(C)ccc32)cc1F | -2.74
CC(C)CCc1n[nH]c(C(=O)O)c1Br | -3.09
CN1CCN(C(=O)c2cc3sccc3n2Cc2ccccc2)CC1 | 4.38
COc1nn(C)cc1C(=O)N1CCC(c2ccccc2)C1 (configuration not stated) | -2.18
O=C(c1ccc(Cl)cc1-n1cnnn1)N1CCC2(CC1)OCCO2 | 3.51
COc1ccccc1OCC(=O)NCC(O)(c1ccccc1)C1CC1 (configuration not stated) | -16.1
CC(C)(C)C(=O)NCCn1ccc(-c2ccncc2)n1 | -26.7
COc1c(C)cnc(CNCC(C)C)c1C | -0.135
CCOCCCNC(=O)c1cn(CC)nc1C | 5.37
c1cnc(N2CCCC(Cc3nccs3)C2)nc1 (configuration not stated) | 0.45
CNC(=O)C1(Cc2cc(C(C)C)no2)CCN(Cc2ccccn2)C1 (configuration not stated) | 6.24
CC(C(=O)N1CCCC1)n1nc(-c2cccs2)cc(N)c1=O (configuration not stated) | 6.66
Cc1nn(C(C)C)cc1S(=O)(=O)N(C)Cc1nonc1C | 11.6
CC(C)c1nnc(CCC(=O)N2CCOC(c3cnccn3)C2)o1 (configuration not stated) | -2.01
O=S(=O)(c1ccccc1)N1C[C@@H]2CCCCN(Cc3cccs3)[C@@H]2C1 | 1.56
Cc1ccc(S(=O)(=O)N2CCCC(c3n[nH]cc3C(=O)N(C)C)C2)cc1 (configuration not stated) | 6.91
CC(C)Nc1ncc(-c2ccncc2)c([C@@H]2CCCO2)n1 | 10.8
CCCS(=O)(=O)N1CCN(C(C)(C)CO)CC1 | -0.45
O=C(CNC(=O)Nc1c(F)cccc1Oc1ccccc1)NC1CC1 | 6.45
CC(=O)N1CCC(C(=O)NCCc2c[nH]c3cc(C)ccc23)CC1 | 18.1
Cc1ncc2c(n1)CN(Cc1nc(-c3ccco3)oc1C)CC2 | 2.2

Structure (SMILES) | cytotoxicity at 10 µM [%]
OCCC1(NCc2ccc(-n3cccn3)cc2)CCOCC1 | -146
O=C(NCC1CCOC1)c1cc(-c2ccc(Cl)cc2)n[nH]1 (configuration not stated) | -14
COC(=O)C(CNC(=O)Nc1cn[nH]c1)Cc1cccc(C)c1 (configuration not stated) | 1.37
Cc1ccc(N(CCC#N)C(=O)CCc2cccnc2)cc1C | -7.68
CN(CCC#N)C(=O)Cn1cnc2c(Br)cccc2c1=O | -1.6
Cc1noc(CCCNC(=O)CNC(=O)c2cc3ccccc3[nH]2)n1 | 4.81
O=C(c1ccc(CN2CCCC2)cc1)N1CCCC(n2cccn2)C1 (configuration not stated) | -1.88
c1cc(CCN2CCC(c3n[nH]c(C4CC4)n3)CC2)ccn1 | 3.39
O=C(c1ccc(O)nc1)N1CCc2ccc(O)cc2C1 | -8.77
CN(CCc1ccncc1)Cc1nccn1Cc1ccccc1 | 15.1
COCCC(C)NC(=O)Nc1ccc(N2CCOC2=O)c(OC)c1 (configuration not stated) | 6.48
COc1ccc(CN(C)Cc2cccc(C#N)c2)c(OC)c1 | -4.48
CS(=O)(=O)NCCNC(=O)c1cnc(-c2ccccc2)nc1 | 5.3
COc1ccc(Oc2ccc(CNC(=O)C(C)n3cncn3)cn2)cc1 (configuration not stated) | 5.42
CCCN1CCN(C(=O)c2cccnc2-n2cncn2)CC1 | 5.28
Cc1nnc(C(C)NCC2(c3ccc(Cl)cc3)CCOCC2)o1 (configuration not stated) | -1.47
Cn1cc(CC2CCN(C(=O)NCc3csc(C4CC4)n3)C2)cn1 (configuration not stated) | 5.22
NC(=O)C1CCN(C(=O)Cc2ccc(Cl)c(Cl)c2)CC1 | 5.82
Cc1ccsc1C(=O)NC(C)c1ccc2c(c1)CCC(=O)N2 (configuration not stated) | -12.4
Cc1cnc(CCNC(Cc2ccncc2)C(F)(F)F)s1 (configuration not stated) | 24.4
COC(=O)NCCCC(=O)NCC1(c2cccc(Cl)c2)CC1 | 1.42
O=C1NCCCCC1NCc1csc(-c2ccsc2)n1 (configuration not stated) | 3.27
CC(NCc1cnc(C2CCC2)s1)c1ccccc1-n1cccn1 (configuration not stated) | 0.33

Structure (SMILES) | cytotoxicity at 10 µM [%]
CCC(SC)C(=O)N1CCC(n2cccn2)CC1 (configuration not stated) | -45.8
CN(C)C(=O)CN1CCN(C(=O)C2CSc3ccccc3O2)CC1 (configuration not stated) | 1.84
O=C(Nc1cc2c(cc1Br)OCCO2)NC1CCS(=O)(=O)C1 (configuration not stated) | -9.82
CN1C(=O)CC(N(C)Cc2nc3ccccc3c(=O)[nH]2)C1=O (configuration not stated) | 7.61
CN(C)c1ccc(C(=O)NCc2ccc(N3CCOCC3)cc2)cn1 | 6.03
Cc1cc(NCc2ccc(CS(N)(=O)=O)cc2)nc(C)n1 | -7.2
NC(=O)c1cc(C2CCCN(Cc3ccc4c(c3)OCCO4)C2)n[nH]1 (configuration not stated) | -7
COc1ccnc(NC2CCN(CC(=O)N3CCCC3)CC2)n1 | -7.88
CCCn1nc(-c2nc(Cc3ccc(OC)cc3)no2)ccc1=O | 0.0197
Cc1cc(F)ccc1S(=O)(=O)N1CCN(C)Cc2ccccc21 | 4.06
CS(=O)(=O)NCCC(=O)N1CCN(S(=O)(=O)c2ccc(Br)cc2)CC1 | -29.6
CNS(=O)(=O)c1cccc(C(C)NCc2ccccc2)c1 (configuration not stated) | -2.29
Cn1c(C(=O)N2CCC(C(=O)N3CCCC3)CC2)c(Cl)c2ccccc21 | 3.12
CC(=O)c1ccccc1C(=O)NCC1(CO)CC1 | -18.9
CC1CN(C)c2ccccc2CN1C(=O)c1ccc[nH]1 (configuration not stated) | -28.4
Cn1cc(CN2CCOCC3(CCN(C4CCOCC4)C3)C2)cn1 (configuration not stated) | -3.92
COCC1CC2(CCN(Cc3cccnc3)CC2)CN1C(C)C (configuration not stated) | -4.21
COCCN1C[C@@H]2[C@@H](OC)CCN(C(=O)c3cccc(OC)c3)[C@@H]2C1 | -1.01
Cc1ccc(NC2(C(=O)NCc3c(C)n[nH]c3C)CCCC2)cc1 | 3.73
Cc1cc(CN2CCC(C3CCN(CCc4ccccc4)C3)CC2)[nH]n1 (configuration not stated) | 7.19
Cc1ccc2c(c1)c(CNC(C)Cn1ccnc1)nn2C (configuration not stated) | -6.14
COCCC1(CO)CCCN(Cc2ccc(C(F)(F)F)cc2)C1 (configuration not stated) | -153
CCOCCn1nc(C)cc1C(=O)N1CC(C)(C)[C@@](C)(O)C1 | 0.301

Structure (SMILES) | cytotoxicity at 10 µM [%]
CN(C)c1ccc(C(=O)N2CCCN(C3CCCCC3)CC2)cn1 | -6.46
O=C(c1cnn[nH]1)N1CCCC1c1nc2cc(F)ccc2[nH]1 (configuration not stated) | 2.68
CSc1ccc2cc(CN(C)CCCN(C)C)c(=O)[nH]c2c1 | -2.72
CC(O)Cc1cn(CC2CCN(c3nccc4occc34)CC2)nn1 (configuration not stated) | -6.64
CCOCC(=O)N1CCC(c2nccn2C)CC1 | -53.4
Cc1cc(C)cc(CN2CCN(Cc3cc(C#N)n(C)c3)CC2=O)c1 | 6.24
CN1CCN(C[C@@H]2CN(C(=O)CCc3cn[nH]c3)C[C@@H]2CO)CC1 | -0.973
Cc1nc(N)sc1C(=O)N[C@H]1CN(CCO)C[C@@H]1C1CC1 | 1.81
CCCN1CCCC2(CCN(c3nccc(OC)n3)C2)C1=O (configuration not stated) | -4.74
O=C(Cc1cc2c(cc1Cl)OCCO2)N1CC[C@H](CO)[C@H](O)C1 | 7.96
O=C(NCC(F)(F)F)c1coc(COc2cccc(F)c2)n1 | -148
COc1ccc(C(=O)N2CCC(Oc3ccccc3C)(C(=O)O)CC2)o1 | 13.2
O=C(O)C(c1cccc2c1OCC2)N1CCC(N2CCSCC2)CC1 (configuration not stated) | 6.14
CCc1nc2c(c(NCc3cc(-c4cccnc4)no3)n1)CCNCC2 | 0.811
CNc1nc(N2CCN(C3CCCCC3)C(CCO)C2)nc2c1CCC2 (configuration not stated) | -6.86
OC[C@H]1CN(Cc2c(Cl)cccc2Cl)C[C@H]1CN1CCCCC1 | -140
CN(CCO)Cc1nnc(C2CCN(C(=O)c3cc[nH]c3)CC2)n1C | 1.37
CCc1cnc(C)nc1NCCN1CCCCCC1 | -10.8
CC(C)NC(=O)c1nnn(-c2cccc(C(F)(F)F)c2)c1N | -11.5
COC(=O)c1cc(OCC2CCC2)cc(C(=O)N[C@@H]2CNCC[C@H]2O)c1 | -12
COc1cccc(S(=O)(=O)N2CCC(O)(CN(C)C)C2)c1 (configuration not stated) | 3.85
Cn1ccnc1CN1CCN(CC(=O)NCc2ccccc2F)CC1 | -22.1
CCC1c2ccsc2CCN1C(=O)NCc1cc(C)on1 (configuration not stated) | -10.2

Structure (SMILES) | cytotoxicity at 10 µM [%]
Cc1ccc(C(CNC(=O)NCc2ccccn2)N2CCOCC2)o1 (configuration not stated) | -14.9
CCc1ocnc1C(=O)N1CCCC1c1noc(C(C)C)n1 (configuration not stated) | -8.69
O=C(CCc1ccccn1)N1CCCC(n2cncn2)C1 (configuration not stated) | -15.5
O=C(c1cccc2cn[nH]c12)N1CCCC1c1noc(C2CC2)n1 (configuration not stated) | -16.8
Cc1nc(C2CCN(C(=O)c3cc(C4CC4)[nH]n3)CC2)no1 | -6.44
Cn1c(C2CC2)nc2c1CCN(CCOc1cccc(F)c1)C2 | -13.1
Cn1c(C2CC2)nc2c1CCN(CC(=O)Nc1nccs1)C2 | -9.83
CNC(=O)NC(=O)CCN1CCN(c2nccs2)CC1 | -11.1
CS(=O)(=O)CCNC(=O)c1ccc(-c2ccco2)[nH]c1=O | -22.8
Cc1nn(C)c(C)c1C1CCCN1CC(=O)Nc1nccs1 (configuration not stated) | -21.6
c1cnnc(N2CCCC(NCc3cccc4c3OCCCO4)C2)c1 (configuration not stated) | -19.8
CC(C)Oc1ncccc1CNC(=O)c1cc(C2CC2)on1 | -17.7
COc1cc(C)nc(N2CCN(C(=O)c3ccoc3C)CC2)n1 | -21.8
O=C(NC1CCN(c2snc3ccccc23)CC1)C1CCC1 | 4.5
CN1CC(=O)N(c2cnn(C)c2)CC12CCN(Cc1nccn1C)C2 (configuration not stated) | -15.3
CCO[C@H]1CO[C@@]2(CCCN(Cc3nc(C)cs3)C2)C1 | -9.75
Cc1nc(C2CCCNC2)nc2c1CCCN2Cc1ccccn1 (configuration not stated) | -2.76
CN1CCN(Cc2cn3c(n2)CN(C2CCOCC2)CC3)CC1 | 3.91
CN(C)C(=O)CN1CCOCC2(C1)CN(c1ncccn1)CCO2 (configuration not stated) | 1.71
CN(C)c1nc2c(c(N(C)C)n1)CCN(C(=O)CN1C[C@H]3CC[C@@H]1C3)C2 | 4.45
